High-throughput results: PubChem BioAssay, Sanford-Burnham Center for Chemical Genomics
APJ ag: APJ receptor agonism | CHO-K1 APJ PathHunter beta-arrestin, luminescence; 0% DMSO wells, 100% apelin | P35414 | actives 0.11% (n = 330,000) | activation, % at 20 µM | AID 2520;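 active = activation more than six SD over the plate average, tested at 20 µM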;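 also: 0% = DMSO alone and 100% = apelin-13 at 10 nM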
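assay system = CHO-K1 APJ beta-arrestin complementation cell line | input = cell density 1000 per well | dosing = compound 20 µM once, DMSO 1% | timing = compound 90 min 25 °C, reagent 1 h | measured by = luminescence from split beta-galactosidase complementation, Galacton Star/Emerald II substrate | read-out basis = APJ agonist activity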
CCR6 antag: antagonists of human CCR6 receptor | actives 0.49% (n = 340,000) | P51684 | AID 493098 | CHO-K1 CCR6 PathHunter beta-arrestin, luminescence, CCL20-stimulated | inhibition, % at 20 µM;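 active = compounds whose inhibition of the agonist-driven luminescence signal at 20 µM reaches about 50%, limit read from the data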;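 also: cells stimulated with CCL20 at 14 nM final; plate controls were DMSO with CCL20 for no effect and DMSO without agonist for full effect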
Target sequence (P51684 whole entry, looked up): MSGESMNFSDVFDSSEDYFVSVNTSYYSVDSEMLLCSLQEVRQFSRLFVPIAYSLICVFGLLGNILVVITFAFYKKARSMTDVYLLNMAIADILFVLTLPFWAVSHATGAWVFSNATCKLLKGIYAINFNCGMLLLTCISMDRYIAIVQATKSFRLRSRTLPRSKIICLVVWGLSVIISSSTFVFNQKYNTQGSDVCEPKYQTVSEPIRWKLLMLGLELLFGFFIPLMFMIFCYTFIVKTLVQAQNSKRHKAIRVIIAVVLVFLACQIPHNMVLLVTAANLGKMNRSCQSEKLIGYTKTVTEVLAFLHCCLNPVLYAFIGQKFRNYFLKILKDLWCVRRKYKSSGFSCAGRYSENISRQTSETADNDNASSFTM
EBI2 block: EBI2 (human) antagonism; inhibition, % at 5 µM; actives 0.81% (n = 360,000); P32249; EBI2 beta-arrestin recruitment, luminescence, 7a,25-OHC stimulated; in the data active = inhibition above about 38%;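 also: enzyme fragment complementation signal reports receptor beta-arrestin coupling in cells; 0% = agonist plus DMSO wells and 100% = wells without agonist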
APJ antag: APJ receptor antagonism; actives 0.32% (n = 330,000); AID 2521; CHO-K1 APJ beta-arrestin complementation, luminescence; P35414; inhibition, % at 20 µM;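 active = inhibition above about 40% at 20 µM, limit read from the data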;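 also: cells challenged with 10 nM apelin-13 agonist together with compound; plate controls were apelin-13 plus DMSO wells for no effect and DMSO wells lacking apelin-13 for full effect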
CXCR6 block: blocks human CXCR6 beta-arrestin recruitment; O00574; AID 602244; actives 0.36% (n = 360,000); inhibition, % at 20 µM; CHO-K1 PathHunter CXCR6 beta-arrestin, luminescence; in the data active = inhibition above about 34%, passing the limit was not always enough;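 also: antagonist mode with CXCL16 agonist at 10 nM final; 0% = 10 nM CXCL16 with DMSO and 100% = unstimulated wells without agonist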
* = called active by the depositor; x = not tested or not shown. An excerpt weighted towards active compounds, which were near 1.5% of everything screened.

SMILES	APJ ag	CCR6 antag	EBI2 block	APJ antag	CXCR6 block
COc1cc(/C=C2/CCC/C(=C\c3cc(O)c(OC)c(Cl)c3)C2=O)cc(Cl)c1O	-8	74*	24	38	26
O=C(Nc1cc(Cl)cc2c1-c1ccc(Cl)cc1C2O)C(Cl)Cl (stereo not given)	x	30	44*	x	-1
c1ccc(N=NC2=NN(c3ccccc3)CS2)cc1	x	x	-1	x	42*
CC1CCN(C(=O)c2ccc3c(c2NCCO)C(=O)c2ccccc2C3=O)CC1	-1	25	46*	-1	20
Cc1nn(-c2ccccc2)c2sc(C(=O)N(CC(=O)NC(C)(C)C)Cc3ccco3)cc12	-2	57*	9	11	5
CCOc1ccc(N(CC(=O)NCCSc2ccccn2)S(=O)(=O)c2ccc(Cl)cc2)cc1	0	11	24	4	16
Cc1ccccc1C(=O)NC(=S)Nc1ccc(S(=O)(=O)N2CCN(C)CC2)cc1	-4	61*	8	5	19
Cc1ccc(CNS(=O)(=O)c2ccc(Cl)s2)cc1	x	x	-13	x	-8
CO[C@H]1CN(C)C(=O)c2ccc(NC(=O)C3CCC3)cc2OC[C@H](C)N(Cc2ccccn2)C[C@@H]1C	x	x	-10	x	x
CCCOc1ccc(C(=O)NNC(=S)NC(=O)c2ccco2)cc1	-3	70*	-5	9	37
Cc1ccc(C2CC(=O)C(C=NCCN3CCN(C(=S)Nc4ccc(F)cc4)CC3)=C(O)C2)cc1 (stereo not given)	-2	1	6	-16	8
CC1OC(CC(=O)O)CC2=C1C(=O)c1c(O)cccc1C2=O (stereo not given)	x	89*	8	x	74*
COc1ccc2c(c1)c1nc3ccccc3nc1n2Cc1ccc(OC(C)C)c(OC)c1	-5	17	26	4	3
CCOC(=O)Cc1csc(Nc2c(C)n(C)n(-c3ccccc3)c2=O)n1	1	69*	-9	11	9
CCOC(=O)COc1ccccc1/C=C\[N+](=O)[O-]	x	69*	-17	x	45*
CC(C)NC(=O)C1(C)CN(S(C)(=O)=O)CC(=O)N1CC(F)(F)F (stereo not given)	x	x	-9	x	x
O=C(N/N=C\c1cc(Cl)ccc1O)c1ccc(S(=O)(=O)N2CCCCC2)cc1	1	16	49*	-13	-5
COc1cc(-c2nc(-c3ccc(NC(=O)c4ccc(Br)o4)cc3)no2)cc(OC)c1OC	2	-9	-14	-20	-1
CC1(C(=O)NS(=O)(=O)Cc2ccccc2)CCN1C(=O)Cc1ccccc1Cl (stereo not given)	x	x	-3	x	5
CNCc1ccccc1Sc1cc(O)ccc1O	4	84*	-3	-54	40
Cc1ccc(C(=O)ONc2ccc(N=NC(=O)c3ccccc3O)cc2)cc1	-10	56*	12	35	28
O=CC(=O)c1ccccc1	-3	76*	-7	12	34
Cc1c(C(=O)NCc2cccc(C(F)(F)F)c2)sc(=O)n1Cc1ccccc1F	x	x	6	x	-2
CCCNC(=O)C1(C)CCCN(C(=O)/C=C/c2ccccc2)C1 (stereo not given)	x	x	-3	x	10
CC1(C)C(c2ccccc2)=NC(c2ccccc2)N1O (stereo not given)	-3	40	-1	8	14
SMILES	APJ ag	CCR6 antag	EBI2 block	APJ antag	CXCR6 block
O=C(NCCCc1ccccc1)C1CCC(=O)N(Cc2ccc(Cl)cc2)C1 (stereo not given)	0	5	35	3	-2
CC(C)C(=O)Nc1ncc(Cc2ccccc2Cl)s1	-4	13	12	-3	-6
O=C(Nc1ccc2c(c1)OCO2)C1Cc2c(-c3ccc4c(c3)OCO4)ccnc2O1 (stereo not given)	x	x	4	x	-1
O=[N+]([O-])c1ccc(/C=N/n2c(C3CCCCC3)n[nH]c2=S)cc1	-2	56*	12	16	20
Cc1ccc(C(=O)COC(=O)CCC(=O)Nc2cccc(Cl)c2)cc1[N+](=O)[O-]	-11	53*	6	24	16
COC(CNC(=O)c1cc(C(=O)c2c(-c3c(Cl)cccc3Cl)noc2C)c[nH]1)OC	3	23	5	-6	71*
Cc1ccccc1-n1c(C)cc(/C=C(\C#N)C(=O)NCC2CCCO2)c1C (stereo not given)	-3	-7	9	9	10
COc1cc(/C=C/c2cc(OC(C)=O)c3ccccc3n2)c(OC(C)=O)c([N+](=O)[O-])c1	-7	63*	15	39	31
